# Shown are actives, neighbours in structure and some others; about 2.5% of the full set was active somewhere.
# A1 inh: inhibitors of the anti-apoptotic protein A1, read as caspase activation. MEF A1-2A-BIM cells, Caspase-Glo 3/7 luminescence, 3 h; percent of clofoctol response, vehicle zero. caspase activation, % (concentration not given with the values). 0.066% of 330,000 active;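 active = over half of replicate activation scores above 10%, or exactly half above 10 with the replicate mean above 10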
# NLRP3 yeast inh: blocks the NALP3 inflammasome reconstituted in yeast. Yeast reconstituted NLRP3/ASC/caspase-1, beta-gal luminescence, 24 h. inhibition, % at 10 µM. 0.39% of 330,000 active. AID 2825;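 active = inhibition of 50% or more; inactive = inhibition below 50%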;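 note: plate controls were induced DMSO wells for no effect and uninduced yeast grown without galactose for full effect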
# MC4R antagonist: human MC4R antagonism in cAMP assay | P32245 | MC4R-expressing cells, MTII-stimulated cAMP, LANCE TR-FRET | inhibition, % at 6.5 µM | 0.48% of 360,000 active | AID 540295;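 active = inhibition above its plate's cutoff, the mean of tested wells on that plate plus 3 SD, cut at about 29% in these data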;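 note: 0% = Melanotan II alone and 100% = Melanotan II plus saturating MCL0020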
# Target sequence (P32245 whole entry, looked up): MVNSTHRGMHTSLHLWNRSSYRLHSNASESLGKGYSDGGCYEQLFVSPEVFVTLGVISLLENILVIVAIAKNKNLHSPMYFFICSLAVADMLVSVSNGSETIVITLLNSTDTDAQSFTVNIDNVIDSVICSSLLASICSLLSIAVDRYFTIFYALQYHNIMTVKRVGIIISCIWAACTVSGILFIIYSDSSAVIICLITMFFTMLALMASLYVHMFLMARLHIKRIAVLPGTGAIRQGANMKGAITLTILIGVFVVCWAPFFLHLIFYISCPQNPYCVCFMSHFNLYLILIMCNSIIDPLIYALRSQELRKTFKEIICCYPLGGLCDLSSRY
#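 Assay system: human MC4R-expressing U2OS cells; reagent: Melanotan II stimulation of cells; dosing: 6.5 µM single dose; timing: compound 30 min, challenge 1 h, detection 1 h; signal: TR-FRET cAMP assay; replicates: one well per compound, no replicates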
# TbMetRS inhib: blocks T. brucei methionyl-tRNA synthetase activity; purified T. brucei MetRS, ATP depletion, Kinase-Glo luminescence; 0.4% of 360,000 active; AID 624268; inhibition, % at 11.9 µM;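 active = inhibition above a per-plate cutoff of the control wells' mean inhibition plus 3 SD, cut at about 5.5% in these data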;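 note: 0% = DMSO wells median and 100% = median of wells with control inhibitor compound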
#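 System: purified T. brucei MetRS enzyme / Detection: Kinase-Glo luciferase luminescence reporting remaining unconsumed ATP / Medium: HEPES buffer with MgCl2, KCl, DTT, spermine, BSA, pyrophosphatase / Replication: singlicate, one well per compound / Evaluation: percent inhibition relative to median high and low control wells / Schedule: 2 h aminoacylation at 25 °C after 15 min preincubation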
# NALP1 inh: NALP1 inhibition; S. cerevisiae NALP1/ASC/caspase-1 growth, X-gal OD620, 72 h; inhibition, % at 10 µM; 0.61% of 280,000 active; in the data active = inhibition mostly above about 24%, no sharp cut-off; inactive = mostly below about 32%
# MC4R barr agon: agonists of human melanocortin 4 receptor (MC4R) beta-arrestin; P32245; U2OS MC4R beta-arrestin complementation, luminescence; percent of melanotan II response, DMSO zero; activation, % at 8.9 µM; 0.98% of 360,000 active; AID 540308;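 active = activation above a per-plate cutoff, the mean activation of sample wells on that plate plus 3 SD, cut at about 8% in these data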
# * hit, by the source's call; . = no result shown.
SMILES,A1 inh,NLRP3 yeast inh,MC4R antagonist,TbMetRS inhib,NALP1 inh,MC4R barr agon
CCOC(=O)c1ccc(N2Cc3ccccc3C2=NC(=O)c2ccncc2)cc1,.,.,5.5,-0.9,9.1,-5.3
Cc1ccc(OCC(=O)NCCNC(=O)c2ccc(C)nc2)cc1,0.8,2.9,-2.6,0.0,26.3,-0.2
C(=N\N=C\c1ccccc1)/c1ccccc1,-3.0,12.3,5.7,-0.7,35.6*,-0.8
COc1cccc(CNc2nc3cc(-c4cnn(Cc5ccccc5)c4)sc3c(=O)n2C)c1,.,.,-11.9,0.4,.,-1.8
CC1ON=C(c2ccc(F)cc2)NC1=O (centres undefined),.,.,9.7,-0.1,.,-0.2
COc1ccc(-n2cccc2/C=C/[N+](=O)[O-])cc1,-0.6,7.4,14.9,-0.2,113.5*,1.0
CSCC[C@@H](C(=O)O)N1Cc2ccccc2C1=O,-0.3,14.5,13.6,0.7,38.8*,-0.8
Cc1ccc(NC(=O)c2oc3ccccc3c2NC(=O)c2ccc3c(c2)OCO3)cc1,1.0,6.4,5.4,-0.1,31.4*,-0.7
O=C(Nc1ccccc1)OCCN1CCOCC1,.,.,-2.3,0.3,.,-0.5
OCCN1CCN(C2Cc3cc(Cl)ccc3Sc3ccc(Cl)cc32)CC1 (centres undefined) (tested in a mixture with another compound),-0.5,24.9,2.3,-0.2,26.9,9.3*
Cc1ccc2c(C)c(C(=O)Nc3ccc(S(N)(=O)=O)cc3)oc2c1C,-1.3,16.2,3.9,-1.4,6.6,4.1
C=C(C)C(=O)NNc1ccccc1,0.0,9.0,10.0,0.0,26.6*,-1.5
CCN(C(=O)CCN1C(=O)c2ccccc2S1(=O)=O)c1ccccc1,5.7*,0.3,-6.1,-0.8,.,1.9
NC(=N\N=CCc1ccccc1)/C(N)=N/N=CCc1ccccc1,.,.,1.0,0.4,.,1.4
CCn1c(C)csc1=NC(=O)c1ccccc1O,-0.3,39.5,1.6,-0.6,-0.5,0.3
COCCCNC(=O)CC1C[C@H](C(=O)N2CCCCC2)[C@@]2(CCc3ccccc3)c3[nH]c4ccc(OC)cc4c3CCN2C1=O (some centres undefined),.,.,-3.3,-2.9,.,0.1
Cc1cnc(NC(=O)c2cccs2)s1,0.6,20.1,-11.6,-1.7,34.5*,-0.4
COc1ccc(C(=O)Nc2ccc(Nc3ccccc3)cc2)cc1Br,0.1,3.4,-2.9,-0.9,.,9.4*
COc1cc(CNCCO)cc(Cl)c1OCc1ccc(Cl)cc1Cl,-0.4,18.8,-6.0,0.9,38.3*,1.6
S=c1[nH]nc(COc2ccc(Cl)cc2)n1Cc1ccccc1,0.1,15.2,-6.0,-0.6,0.2,0.7
CCCn1c(C)cc(C(=O)COC(=O)c2cc(=O)[nH]c3ccccc23)c1C,.,.,-4.0,-0.3,.,8.9*
Cc1ccc(NC(=O)C2CCCN2C(=O)NC2CCCCC2)cc1 (centres undefined),1.1,20.6,8.7,-0.6,25.3*,-1.6
COc1cccc(-c2cnc3c(NC=O)cc(-c4ccncc4)cn23)c1,.,.,-25.2,0.6,.,4.5
O=C(Cn1c(=O)oc2cc(S(=O)(=O)N3CCCC3)ccc21)N1CCN(c2ccccc2)CC1,-0.9,14.4,11.4,-0.2,38.9*,0.8
Cc1ccccc1OCC(O)CN1CCN(c2ccc(Cl)cc2)CC1 (centres undefined),-1.4,28.1,7.5,-0.1,16.0,8.2*
SMILES,A1 inh,NLRP3 yeast inh,MC4R antagonist,TbMetRS inhib,NALP1 inh,MC4R barr agon
Cc1ccccc1CN1C(=O)c2ccccc2C1c1nnnn1C(C)C (centres undefined),.,.,.,-0.9,.,.
Cc1ccc(-c2cc(C(=O)N/N=C/c3ccoc3)c3ccccc3n2)cc1,0.0,13.0,12.9,-0.7,8.5,1.7
O=C(CC(=O)c1ccccc1[N+](=O)[O-])c1ccccc1,0.8,48.2,.,.,.,.
Cc1ccc(CNc2oc(COc3ccccc3Cl)nc2C#N)cc1,-0.1,14.8,3.4,-1.3,-14.2,9.5*
CC(C)C[C@@H](CNCC(=O)[C@H](Cc1c[nH]c2ccccc12)NC(=O)c1[nH]cnc1C(=O)N[C@H](CN)CC(C)C)NC(=O)c1nc[nH]c1C(=O)N[C@@H](CC(=O)O)C(=O)O,.,.,-3.2,6.8*,.,0.5
O=C(CNC(=O)c1ccccc1F)NCCc1ccccc1F,-0.6,7.9,-4.6,0.3,.,-2.5
CC(C)c1ccc(C2NC(=O)c3ccccc3O2)cc1 (centres undefined),1.1,42.0,4.7,-0.3,19.2,0.9
CCOc1ccc(-c2nc(-c3ccncc3)no2)cc1OCC,0.2,9.9,-3.4,-0.4,12.1,1.4
CCn1c(SCC(=O)NC2CCCCC2)nnc1-c1ccco1,-0.3,2.1,5.2,0.3,-6.4,-1.3
Cc1ccc(N(C(=O)C(F)(F)F)C(C(=O)NC2CCCCC2)c2cccs2)cc1 (centres undefined),0.2,20.5,11.2,-0.4,8.2,14.8*
Cc1oc(-c2ccccc2F)nc1CS(=O)(=O)CC(=O)NCCN1CCCC1,-0.2,3.4,5.0,-0.1,29.0*,-3.8
O=C(COC(=O)c1ccccc1)Nc1cc(S(=O)(=O)N2CCCCCC2)ccc1Cl,0.8,13.5,6.9,0.4,.,8.8*
CCOc1ccc(NC(=O)NCCCCc2ccccc2)cc1,0.5,27.6,-1.4,-0.6,0.4,9.0*
O=C(OC1CCOC1=O)c1ccccc1C(=O)c1ccc(Cl)c([N+](=O)[O-])c1 (centres undefined),1.2,8.4,23.5,-0.4,.,0.4
O=C(Cn1c(-c2ccccc2)noc1=O)Nc1ccc(N2CCCCCC2)cc1,0.7,5.7,16.2,0.1,35.9*,4.5
CCOc1cc(-c2nc(-c3ccncc3)no2)cc(OCC)c1OCC,0.3,-25.3,4.6,0.1,22.0*,0.8
CCCCCCCCOC(=O)CCc1c(C)[nH]c(=S)[nH]c1=O,0.3,25.0,1.2,-2.0,-9.4,9.0*

# High-throughput results as filed in PubChem BioAssay.
